Assay [1] deals with Hippocampus. The experiment in a line: Cognitive enhancing effect in Sprague-Dawley rat hippocampal CA1 region assessed as increase in amplitude of populations spikes at 10 uM. The format is functional. An outline of the steps: (§1)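 Male Sprague–Dawley rats (75–150 g) were halothane-anesthetized and decapitated. Coronal hippocampal slices were cut in ice-cold carbogenated aCSF and rested 1 h at room temperature. Extracellular field PS were recorded in CA1 after at least 15 min of stable baseline. Compound (10 mM DMSO stock, diluted ≥1000-fold in aCSF) was bath-perfused, then washed out. Amplitude was normalized to the mean of 4–5 pre-drug responses; mean ± SE, paired t-test.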

Assay [2] deals with Hippocampus. The experiment in a line: Cognitive enhancing effect in Sprague-Dawley rat hippocampal CA1 region assessed as amplitude of populations spikes at 10 uM in presence of d-tubocurarine. It counts as functional. An outline of the steps: (§2)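 CA1 field PS were recorded extracellularly in coronal hippocampal slices from male Sprague–Dawley rats (75–150 g), kept in carbogenated aCSF. Receptor antagonists (d-tubocurarine, atropine, CGP55845 or 8-cyclopentyl-theophylline) were bath-perfused together with the compound, which was diluted ≥1000-fold from a 10 mM DMSO stock. PS amplitude was normalized to the mean of 4–5 responses before drug; mean ± SE, Student's t-test.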

In assay [3] the test system is Hippocampus. The experiment in a line: Cognitive enhancing effect in Sprague-Dawley rat hippocampal CA1 region assessed as increase in amplitude of populations spikes at 10 uM in presence of atropine. It counts as functional. An outline of the steps: as §2
Assay [4] has as its system Hippocampus. The assay can be described thus: Cognitive enhancing effect in Sprague-Dawley rat hippocampal CA1 region assessed as increase in amplitude of populations spikes at 10 uM after 20 mins of compound wash out. It counts as functional. An outline of the steps:
as §1

For assay [5], the system named is Hippocampus. The experiment in a line: Cognitive enhancing effect in Sprague-Dawley rat hippocampal CA1 region assessed as increase in amplitude of populations spikes at 10 uM in presence of CGP-55845 relative to basal level. It counts as functional. An outline of the steps:
as §2

Assay [6] concerns Hippocampus. The experiment in a line: Cognitive enhancing effect in Sprague-Dawley rat hippocampal CA1 region assessed as increase in amplitude of populations spikes. The format is functional, tissue-based. An outline of the steps:
as §1

For assay [7], the system named is Hippocampus. The assay can be described thus: Cognitive enhancing effect in Sprague-Dawley rat hippocampal CA1 region assessed as increase in amplitude of populations spikes at 10 uM in presence of CPT relative to basal level. It counts as functional. An outline of the steps: as §2
Assay [8] has as its system Hippocampus. The experiment in a line: Cognitive enhancing effect in Sprague-Dawley rat hippocampal CA1 region assessed as increase in amplitude of populations spikes at 1 uM. The format is functional. An outline of the steps: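 Male Sprague-Dawley rats (75–150 g) anesthetized with halothane and decapitated. 400 µm coronal hippocampal slices cut in ice-cold carbogenated aCSF, then held 1 h at room temperature. Extracellular field recording of evoked population spikes in CA1. After at least 15 min of stable baseline, analogs (10 mM DMSO stocks, diluted ≥1000-fold in aCSF) were bath-perfused. Amplitude normalized to the mean of 4–5 pre-drug responses.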

Assay [9] relates to Hippocampus. The experiment in a line: Decrease in amplitude of populations spikes in Sprague-Dawley rat hippocampal CA1 region at 10 uM. Also noted: scale not given: the % may be the effect or the level left. It counts as functional. An outline of the steps:
as §1

Assay [10] deals with Hippocampus. The experiment in a line: Decrease in amplitude of populations spikes in Sprague-Dawley rat hippocampal CA1 region. The format is functional, tissue-based. An outline of the steps: as §1
In assay [11] the test system is Hippocampus. The assay can be described thus: Decrease in amplitude of populations spikes in Sprague-Dawley rat hippocampal CA1 region at 10 uM after 10 mins of compound wash out. The format is functional. Also noted: scale not given: the % may be the effect or the level left. An outline of the steps:
as §1

Assay [12] concerns Hippocampus. The assay can be described thus: Cognitive enhancing effect in Sprague-Dawley rat hippocampal CA1 region assessed as increase in amplitude of populations spikes at 100 uM. It counts as functional.

The EC50 is the concentration at which the effect is half-maximal.

Take `Cn1c(=O)c2c(ncn2CCCC(=O)N2CCCC2=O)n(C)c1=O`: the Activity with Hippocampus [1] was 6.4%.

For the molecule `Cn1c(=O)c2c(ncn2CC(=O)N2CCCCCC2=O)n(C)c1=O`, the Activity in the assay on Hippocampus [1] is 42.4%.

As for `Cn1c(=O)c2c(ncn2CCCC(=O)N2CCCCCC2=O)n(C)c1=O`, the Activity in the assay on Hippocampus [2] is -2.5%; in the assay with Hippocampus [1] it was 56.5%; in the assay with Hippocampus [3], 0.2%; in the assay on Hippocampus [4], 45.8%; in the assay with Hippocampus [5], 32.7%; in the assay on Hippocampus [6], “Dose-dependent effect”. Further, the Activity with Hippocampus [7] came out at 47.9%. In addition, in the assay on Hippocampus [6], the EC50 was 2000 nM.

On to `C[C@H](NC[C@H](O)CP(=O)(O)Cc1ccccc1)c1ccc(Cl)c(Cl)c1`, for which the Activity with Hippocampus [8] was 53.8%.

`Cn1c(=O)c2c(ncn2CCCC(=O)N2CCCCC2=O)n(C)c1=O`: the Activity is -25.9% in the assay with Hippocampus [9]; “Dose-dependent effect” in the assay with Hippocampus [10]; 10.6% in the assay with Hippocampus [5]; 91.1% in the assay with Hippocampus [11]; -27.6% in the assay with Hippocampus [7]. The molecule also returned a concentration for a half-maximal effect (EC50) in the assay on Hippocampus [10] of 60 nM.

`CC[C@@]1(O)C(=O)OCc2c1cc1n(c2=O)Cc2cc3ccccc3nc2-1` [CAMPTOTHECIN]: in the assay with Hippocampus [8], the Activity is listed as 51.6%.

Take `Cn1c(=O)c2c(ncn2CCC(=O)N2CCCCCC2=O)n(C)c1=O`: in the assay on Hippocampus [1], the Activity worked out at 40.9%.

As to `COc1cc2c3cc1Oc1cc(ccc1O)C[C@@H]1c4c(cc(OC)c(O)c4Oc4ccc(cc4)C[C@@H]3N(C)CC2)CC[N+]1(C)C.[Cl-]`, the Activity in the assay on Hippocampus [12] came to 1.8%.

As for `Cn1c(=O)c2c(ncn2CC(=O)N2CCCC2=O)n(C)c1=O`, the Activity in the assay on Hippocampus [1] is 6.4%.
